The source made the active and inactive calls. No cut-off for these calls is given here.
target: RNA-directed RNA polymerase (Hepacivirus hominis, UniProt O39930); experiment: Inhibition of HCV BK NS5B deltaC55 RNA dependent RNA polymerase; set-up: species or system Hepatitis C virus (isolate BK); settings: not given
Summary of the method: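 Purified NS5B ΔC55 enzyme from HCV genotype BK strain, assayed with heterogeneous template RNA; IC50 determined with a modified literature protocol.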

RNA-directed RNA polymerase, sequence (O39930 whole entry): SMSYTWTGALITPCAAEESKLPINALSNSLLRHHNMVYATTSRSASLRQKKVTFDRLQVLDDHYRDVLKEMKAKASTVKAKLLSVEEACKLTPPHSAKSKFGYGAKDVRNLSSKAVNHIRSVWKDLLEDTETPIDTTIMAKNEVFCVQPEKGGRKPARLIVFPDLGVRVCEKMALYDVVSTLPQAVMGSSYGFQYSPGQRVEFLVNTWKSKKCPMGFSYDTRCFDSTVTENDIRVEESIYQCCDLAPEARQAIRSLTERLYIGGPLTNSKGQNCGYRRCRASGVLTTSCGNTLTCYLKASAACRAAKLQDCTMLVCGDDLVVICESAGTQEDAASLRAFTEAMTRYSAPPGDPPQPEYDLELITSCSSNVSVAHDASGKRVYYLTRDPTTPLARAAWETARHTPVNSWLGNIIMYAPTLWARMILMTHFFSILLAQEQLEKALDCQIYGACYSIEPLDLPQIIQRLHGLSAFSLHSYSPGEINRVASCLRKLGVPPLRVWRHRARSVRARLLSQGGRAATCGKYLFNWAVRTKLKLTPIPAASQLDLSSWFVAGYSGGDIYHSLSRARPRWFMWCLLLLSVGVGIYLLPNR

Structure (SMILES)	IC50 [µM]
CN(C)C(=O)Cn1c(-c2ccccc2)c(C2CCCCC2)c2ncc(C(=O)O)cc21	2.2
O=C(O)c1cc2nc(-c3ccccc3)n(C3CCCCC3)c2[nH]1	> 50
O=C(O)c1cc2[nH]c(-c3ccccc3)c(C3CCCCC3)c2s1	0.066
CN(C)C(=O)Cn1c(-c2ccccc2)c(C2CCCCC2)c2ccc(C(=O)O)nc21	0.32
CN(C)C(=O)Cn1c(-c2ccccc2)c(C2CCCCC2)c2sc(C(=O)O)cc21	0.058
O=C(O)c1ccc2c(C3CCCCC3)c(-c3ccccc3)[nH]c2n1	0.15
O=C(O)c1cc2c(C3CCCCC3)c(-c3ccccc3)[nH]c2s1	0.12
O=C(O)c1ccc2cc(C3CCCCC3)c(-c3ccccc3)nc2c1	> 50
CN(C)C(=O)Cn1c(-c2ccccc2)c(C2CCCCC2)c2cc(C(=O)O)sc21	0.23

Further lines, results first:

IC50 [µM]	Structure (SMILES)
0.094	O=C(O)c1ccc2c(C3CCCCC3)c(-c3ccccc3)cn2c1
17.2	O=C(O)c1cc2nc(-c3ccccc3)n(C3CCCCC3)c2s1
1.9	O=C(O)c1c[nH]c2c(C3CCCCC3)c(-c3ccccc3)nc-2c1
13.8	O=C(O)c1cc2c(nc(-c3ccccc3)n2C2CCCCC2)s1
4.8	O=C(O)c1ccc2nc(-c3ccccc3)c(C3CCCCC3)cc2c1
6.5	O=C(O)c1ccc2c(c1)nc(-c1ccccc1)n2C1CCCCC1
77.3	COc1ccc(-c2nc(/C=C/C(=O)O)cn2C2CCCCC2)cc1
11.2	COc1ccc(-c2nc3cc(C(=O)O)ccc3n2C2CCCCC2)cc1

system: Hepatitis C virus; experiment: Inhibition of HCV RNA replication in Huh7 cells in presence of 10% fetal calf serum; format: functional, organism-based, Hepacivirus hominis; settings: Huh-7

Structure (SMILES)	EC50 [µM]
CN(C)C(=O)Cn1c(-c2ccccc2)c(C2CCCCC2)c2ncc(C(=O)O)cc21	> 50
O=C(O)c1cc2[nH]c(-c3ccccc3)c(C3CCCCC3)c2s1	11.2
CN(C)C(=O)Cn1c(-c2ccccc2)c(C2CCCCC2)c2ccc(C(=O)O)nc21	9.8
CN(C)C(=O)Cn1c(-c2ccccc2)c(C2CCCCC2)c2sc(C(=O)O)cc21	2.9
O=C(O)c1ccc2c(C3CCCCC3)c(-c3ccccc3)[nH]c2n1	16.8
O=C(O)c1cc2c(C3CCCCC3)c(-c3ccccc3)[nH]c2s1	19.5
O=C(O)c1ccc2c(C3CCCCC3)c(-c3ccccc3)n(CC(=O)N3CCOCC3)c2c1	0.8
CN(C)C(=O)Cn1c(-c2ccccc2)c(C2CCCCC2)c2cc(C(=O)O)sc21	9.5

Other lines, results leading:

EC50 [µM]	Structure (SMILES)
6.7	O=C(O)c1ccc2c(C3CCCCC3)c(-c3ccccc3)[nH]c2c1
48.2	O=C(O)c1c[nH]c2c(C3CCCCC3)c(-c3ccccc3)nc-2c1
> 50	O=C(O)c1ccc2c(c1)nc(-c1ccccc1)n2C1CCCCC1
> 50	COc1ccc(-c2nc3cc(C(=O)O)ccc3n2C2CCCCC2)cc1

system: Hepatitis C virus; experiment: Inhibition of HCV RNA replication in Huh7 cells up to 100 uM; format: functional, organism-based; settings: Hepacivirus hominis; Huh-7

Structure (SMILES)	Activity
O=C(O)c1cc2nc(-c3ccccc3)n(C3CCCCC3)c2[nH]1	inactive
O=C(O)c1ccc2c(C3CCCCC3)c(-c3ccccc3)cn2c1	inactive
O=C(O)c1cc2nc(-c3ccccc3)n(C3CCCCC3)c2s1	inactive
O=C(O)c1cc2c(nc(-c3ccccc3)n2C2CCCCC2)s1	inactive
O=C(O)c1ccc2cc(C3CCCCC3)c(-c3ccccc3)nc2c1	inactive
O=C(O)c1ccc2nc(-c3ccccc3)c(C3CCCCC3)cc2c1	inactive
COc1ccc(-c2nc(/C=C/C(=O)O)cn2C2CCCCC2)cc1	inactive

system: not listed separately; experiment: Partition coefficient, log D at pH 7.4; settings: octanol/water

logD	Structure (SMILES)
0.8	CN(C)C(=O)Cn1c(-c2ccccc2)c(C2CCCCC2)c2ncc(C(=O)O)cc21
3.4	O=C(O)c1cc2[nH]c(-c3ccccc3)c(C3CCCCC3)c2s1
1.1	CN(C)C(=O)Cn1c(-c2ccccc2)c(C2CCCCC2)c2ccc(C(=O)O)nc21
3.3	O=C(O)c1ccc2c(C3CCCCC3)c(-c3ccccc3)[nH]c2n1
2.5	O=C(O)c1c[nH]c2c(C3CCCCC3)c(-c3ccccc3)nc-2c1
